Data as given in ChEMBL document CHEMBL1121930, “Design of more potent antagonists of the antidiuretic responses to arginine-vasopressin” (J Med Chem, 1982).
“And” between values parts separate entries of the source, which are not always exact repeats. Equal entries are not always repeated. *1 amine or outer side, *2 acyl side, *3 side chain or, on linkers, in order; H or OH if unused. Where a SMILES comes first, the peptide text is derived from it. Bridges are numbered along the chain shown (N, C = ends). [ ]: non-standard residue; d: D form. The star is where a group is joined. X1 = O=C(CC1(S[*:2])CCCCC1)[*:1]; Propyl = CCC*; iPr = CC(C)*

Assays:
Rattus norvegicus [1] = assay: Antivasopressor effective dose is defined as the dose that reduces the response seen with 2 units of agonist to equal the response seen with 1 unit of agonist administered before antagonist.; type: functional
Outline: (§1)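 Intravenous vasopressor assay in phenoxybenzamine-treated rats under urethane anesthesia, agonist USP posterior pituitary reference standard. Effective dose (nmol/kg) cuts the response to 2x units of agonist to that of 1x units given before the antagonist. pA2 = −log(effective dose / 67 mL/kg).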

Rattus norvegicus [2] = assay: Effective dose is defined as the dose that reduces the response seen with 2 units of agonist to equal the response seen with 1 unit of agonist administered before antagonist.; type: functional
Rattus norvegicus [3] = assay: In vivo pA2 value represent the negative logarithm of the effective dose divided by the estimated volume of distribution (67 mL/kg).; type: functional, organism-based
Rattus norvegicus [4] = assay: Antidiuretic effective dose is expressed as the dose that reduces the response seen with 2 units of agonist to equal the response seen with 1 unit of agonist administered before antagonist.; type: functional, Urine
Outline: (§2)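 Rats under ethanol anesthesia, agonist USP posterior pituitary reference standard. Agonist injected 20 and 50 min after the antagonist. Responses at 20 min were used, or at 50 min for analogues that inhibited more then. Each antagonist was given at two doses, one above and one below the effective dose (nmol/kg). pA2 = −log(effective dose / 67 mL/kg).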

Rattus norvegicus [5] = assay: Antivasopressor effective dose is expressed as the dose that reduces the response seen with 2 units of agonist to equal the response seen with 1 unit of agonist administered before antagonist.; type: functional; outline: as §1
Rattus norvegicus [6] = assay: In vivo pA2 value represent the negative logarithm of the antidiuretic effective dose divided by the estimated volume of distribution (67 mL/kg).; type: functional, organism-based; conditions: Urine, read-out: pA2 (converted); outline: as §2
Rattus norvegicus [7] = assay: In vivo pA2 value represent the negative logarithm of the anti-vasopressor effective dose divided by the estimated volume of distribution (67 mL/kg).; type: functional, organism-based; conditions: read-out: pA2 (converted); outline: as §1
Rattus norvegicus [8] = assay: Effective dose is defined as the dose that reduces the response seen with 2 units of agonist to equal the response seen with 1 unit of agonist administered before antagonist; agonist; type: functional, organism-based; conditions: filed as agonist

Row | Structure (SMILES) | Effective dose (Rattus norvegicus [1]) | Effective dose (Rattus norvegicus [2]) | further results
1 | CC(C)[C@@H]1NC(=O)[C@H](Cc2ccccc2)NC(=O)[C@H](Cc2ccc(O)cc2)NC(=O)CC2(CCCCC2)SSC[C@@H](C(=O)N2CCC[C@H]2C(=O)N[C@H](CCCN=C(N)N)C(=O)NCC(N)=O)NC(=O)[C@H](CC(N)=O)NC1=O | 1.5 nM/kg | – | –
2 | CC(C)[C@@H]1NC(=O)[C@H](Cc2ccccc2)NC(=O)[C@@H](Cc2ccc(O)cc2)NC(=O)CC2(CCCCC2)SSC[C@@H](C(=O)N2CCC[C@H]2C(=O)N[C@@H](CCCN=C(N)N)C(=O)NCC(N)=O)NC(=O)[C@H](CC(N)=O)NC1=O | 0.29 nM/kg | 2.2 nM/kg | –
3 | CCOc1ccc(C[C@@H]2NC(=O)CC3(CCCCC3)SSC[C@@H](C(=O)N3CCC[C@H]3C(=O)N[C@@H](CCCN=C(N)N)C(=O)NCC(N)=O)NC(=O)[C@H](CC(N)=O)NC(=O)[C@H](C(C)C)NC(=O)[C@H](Cc3ccccc3)NC2=O)cc1 (Y(Et)FVNCPRG-NH2; linker N-5 via X1) | 0.45 nM/kg | 1.1 nM/kg | pA2 (Rattus norvegicus [3]): 7.81 and 8.22
4 | CCOc1ccc(C[C@@H]2NC(=O)CC3(CCCCC3)SSC[C@@H](C(=O)N3CCC[C@H]3C(=O)N[C@H](CCCN=C(N)N)C(=O)NCC(N)=O)NC(=O)[C@H](CC(N)=O)NC(=O)[C@H](C(C)C)NC(=O)[C@H](Cc3ccccc3)NC2=O)cc1 (Y(Et)FVNCP[dR]G-NH2; linker N-5 via X1) | 0.88 nM/kg | 1.8 nM/kg | –
5 | COc1ccc(C[C@@H]2NC(=O)CC3(CCCCC3)SSC[C@@H](C(=O)N3CCC[C@H]3C(=O)N[C@@H](CCCN=C(N)N)C(=O)NCC(N)=O)NC(=O)[C@H](CC(N)=O)NC(=O)[C@H](C(C)C)NC(=O)[C@H](Cc3ccccc3)NC2=O)cc1 (Y(Me)FVNCPRG-NH2; linker N-5 via X1) | 0.23 nM/kg | 1.2 nM/kg | –
6 | COc1ccc(C[C@@H]2NC(=O)CC3(CCCCC3)SSC[C@@H](C(=O)N3CCC[C@H]3C(=O)N[C@H](CCCN=C(N)N)C(=O)NCC(N)=O)NC(=O)[C@H](CC(N)=O)NC(=O)[C@H](C(C)C)NC(=O)[C@H](Cc3ccccc3)NC2=O)cc1 (Y(Me)FVNCP[dR]G-NH2; linker N-5 via X1) | – | – | Effective dose (Rattus norvegicus [4]): 4.9 nM/kg; Effective dose (Rattus norvegicus [5]): 0.54 nM/kg; Kb (Rattus norvegicus [6]): 64.6 nM; Kb (Rattus norvegicus [7]): 7.94 nM
7 | CCCOc1ccc(C[C@@H]2NC(=O)CC3(CCCCC3)SSC[C@@H](C(=O)N3CCC[C@H]3C(=O)N[C@@H](CCCN=C(N)N)C(=O)NCC(N)=O)NC(=O)[C@H](CC(N)=O)NC(=O)[C@H](C(C)C)NC(=O)[C@H](Cc3ccccc3)NC2=O)cc1 (Y(Propyl)FVNCPRG-NH2; linker N-5 via X1) | 0.51 nM/kg | 1.7 nM/kg | –
8 | CC(C)Oc1ccc(C[C@@H]2NC(=O)CC3(CCCCC3)SSC[C@@H](C(=O)N3CCC[C@H]3C(=O)N[C@@H](CCCN=C(N)N)C(=O)NCC(N)=O)NC(=O)[C@H](CC(N)=O)NC(=O)[C@H](C(C)C)NC(=O)[C@H](Cc3ccccc3)NC2=O)cc1 (Y(iPr)FVNCPRG-NH2; linker N-5 via X1) | 0.28 nM/kg | 1.6 nM/kg | –
9 | CC(C)Oc1ccc(C[C@@H]2NC(=O)CC3(CCCCC3)SSC[C@@H](C(=O)N3CCC[C@H]3C(=O)N[C@H](CCCN=C(N)N)C(=O)NCC(N)=O)NC(=O)[C@H](CC(N)=O)NC(=O)[C@H](C(C)C)NC(=O)[C@H](Cc3ccccc3)NC2=O)cc1 (Y(iPr)FVNCP[dR]G-NH2; linker N-5 via X1) | 0.46 nM/kg | 2.2 nM/kg | –
10 | CC(C)[C@@H]1NC(=O)[C@H](Cc2ccccc2)NC(=O)[C@H](Cc2ccc(O)cc2)NC(=O)CC2(CCCCC2)SSC[C@@H](C(=O)N2CCC[C@H]2C(=O)N[C@@H](CCCN=C(N)N)C(=O)NCC(N)=O)NC(=O)[C@H](CC(N)=O)NC1=O (stereo in doubt) [listing 1 of 2 here] | 0.76 nM/kg | – | –
11 | CC(C)[C@@H]1NC(=O)[C@H](Cc2ccccc2)NC(=O)[C@H](Cc2ccc(O)cc2)NC(=O)CC2(CCCCC2)SSC[C@@H](C(=O)N2CCC[C@H]2C(=O)N[C@@H](CCCN=C(N)N)C(=O)NCC(N)=O)NC(=O)[C@H](CC(N)=O)NC1=O (stereo in doubt) [listing 2 of 2 here] | – | – | Effective dose (Rattus norvegicus [8]): Agonist
12 | CC(C)[C@@H]1NC(=O)[C@H](Cc2ccccc2)NC(=O)[C@H](Cc2ccc(O)cc2)NC(=O)CC2(CCCCC2)SSC[C@@H](C(=O)N2CCC[C@H]2C(=O)N[C@@H](CCCN=C(N)N)C(=O)NCC(N)=O)NC(=O)[C@H](CC(N)=O)NC1=O (stereo in doubt; 9) | 0.6 nM/kg | 6.3 nM/kg | –
